TPT1 inh: blocks Candida albicans tRNA 2'-phosphotransferase; recombinant caTPT1, FP RNA substrate dephosphorylation; inhibition, % at 5 µM; actives 0.81% (n = 300,000); AID 1962;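 active = inhibition above the mean of all tested compounds plus 3 SD, set per screening campaign, cut at about 24% in these data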;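 note: plate controls were DMSO alone for no effect and ferristatin control at 100 nM for full effect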
IDE cell activ: boosts human insulin-degrading enzyme activity in HEK cells. P14735. FAbeta-B cleavage, fluorescence polarization; 0% vehicle, 100% cell-free pure enzyme wells. activation, % at 5.96 µM. actives 0.073% (n = 340,000). AID 493087;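 active = activation above the mean of all tested compounds plus 3 SD, set per screening campaign, cut at about 17% in these data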
HNF4A DNA FP: change in binding of human HNF4 alpha to DNA; P41235; AID 1224865; activity change, % at 10 µM; HNF4a-FITC DNA binding, fluorescence polarization, 1 h; actives 0.3% (n = 360,000); in the data active = activity change above about 30%, passing the limit was not always enough
Rpn11 block: blocks the human proteasome subunit Rpn11. actives 0.59% (n = 360,000). inhibition, % at 20 µM. human 26S proteasome, Ub4-pepOG fluorescence polarization; 20S core pre-blocked with epoxomicin. O00487. AID 588493;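 active = inhibition at 20 µM, scaled to each plate's controls, above about 33%, limit read from the data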
Target sequence (O00487 whole entry, looked up): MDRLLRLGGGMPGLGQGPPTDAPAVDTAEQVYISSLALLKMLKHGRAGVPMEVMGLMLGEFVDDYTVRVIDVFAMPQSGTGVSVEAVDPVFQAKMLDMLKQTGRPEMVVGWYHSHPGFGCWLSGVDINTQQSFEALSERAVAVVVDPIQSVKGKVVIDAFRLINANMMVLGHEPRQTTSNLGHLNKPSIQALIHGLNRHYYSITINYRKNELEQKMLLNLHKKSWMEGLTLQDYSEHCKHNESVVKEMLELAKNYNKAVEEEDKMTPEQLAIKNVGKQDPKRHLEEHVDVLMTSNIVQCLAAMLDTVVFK
IDE inh: inhibitors of human insulin-degrading enzyme in cells | actives 0.41% (n = 320,000) | HEK cells, FAbetaB cleavage, fluorescence polarization | P14735 | inhibition, % at 5.59 µM | AID 434962;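 active = percent inhibition above the average of all tested compounds plus 3 SD, set per screening campaign, cut at about 16% in these data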;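 note: IDE supplied by intact live HEK cells; FP after avidin binding of uncleaved biotin substrate so inhibition keeps polarization high; 0% = DMSO wells and 100% = 60 µM reference IDE inhibitor Ii1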
CSN inh: blocks human CSN-mediated cullin deneddylation; Q92905; Purified CSN, SCF-Nedd8-OG deneddylation, fluorescence polarization; inhibition, % at 12.5 µM; actives 0.38% (n = 360,000);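 active = pattern-corrected inhibition above about 35%, with an unprinted fluorescence ratio check between 0.5 and 1.5, limit read from the data, passing the limit was not always enough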;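 note: 0% = enzyme with substrate and 100% = substrate without enzyme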
Target sequence (Q92905 whole entry, looked up, one chain of several): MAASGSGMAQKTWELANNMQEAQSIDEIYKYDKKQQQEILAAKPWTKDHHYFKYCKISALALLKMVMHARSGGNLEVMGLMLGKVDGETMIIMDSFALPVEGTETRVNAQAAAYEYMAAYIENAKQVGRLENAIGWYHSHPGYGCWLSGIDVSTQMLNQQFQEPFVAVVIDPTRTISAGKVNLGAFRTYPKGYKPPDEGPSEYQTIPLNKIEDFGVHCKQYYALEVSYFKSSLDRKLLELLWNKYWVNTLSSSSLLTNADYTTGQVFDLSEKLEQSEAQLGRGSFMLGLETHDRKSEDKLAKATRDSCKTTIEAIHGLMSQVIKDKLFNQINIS
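Assay system: purified human Csn5 enzyme expressed in HEK293T cells; measure: % inhibition; also added: SCFSkp2-Nedd8OG substrate at 10 nM final; technique: fluorescence polarization; times: reaction 90 min, room temperature; medium: Tris buffer pH 7.5, NaCl, DTT, Tween-20, trehalose, ovalbumin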
IDE inh confirm: confirmation of human insulin-degrading enzyme inhibitors in cells; shares compounds with IDE inh; actives 51% (n = 1,200); HEK cells, FAbetaB cleavage, fluorescence polarization; inhibition, % at 5.59 µM; AID 435028;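 active = mean inhibition across triplicate wells above the cutoff set by the earlier primary insulin-degrading enzyme screen, cut at about 16% in these data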;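 note: 0% = DMSO wells and 100% = 60 µM reference IDE inhibitor Ii1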
HEK293 tox: HEK cell cytotoxicity, counter-screen for IDE inhibitors; actives 28% (n = 1,200); HEK293 cytotoxicity, ATP luminescence; shares compounds with IDE inh; inhibition, % at 5.59 µM; in the data active = inhibition above about 22%;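 note: 0% = vehicle wells and 100% = reference cytotoxic drug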
* marks the source's active call; other numbers are inactive results; nt = no result given. A selection: hits, their analogues and other compounds. The true share with any hit is near 1.7%.

SMILES	TPT1 inh	IDE cell activ	HNF4A DNA FP	Rpn11 block	IDE inh	CSN inh	IDE inh confirm	HEK293 tox
COc1cccc(NC(=O)CN(C)C(=O)c2cc(-c3ccco3)nc3ccccc23)c1	0	0	-3	-2	3	11	nt	nt
Cc1nc2ccc(N)cc2c(=O)n1Cc1ccc(Cl)cc1	-1	9	2	-1	-1	-3	nt	nt
CCN1C(=O)c2cccc3c(N)ccc(c23)C1=O	-94	0	-101	-259	24*	-76	61*	11
CCN(CC)C(=O)C1=C(C)N(Cc2ccccc2)C(=O)C(CC(=O)NCc2cccc3ccccc23)C1 (stereo not given)	nt	nt	-4	-5	nt	-1	nt	nt
O=C(O)c1ccccc1-c1c2cc(I)c(=O)c(I)c-2oc2c(I)c(O)c(I)cc12	-51	-174	-99	nt	147*	-74	91*	27*
O=C(NC1CCCCC1)C1CCN(C(=O)c2ccc(-c3ccccc3)cc2)CC1	-4	-3	-2	5	18*	6	6	12
O=C(NCc1ccc(F)cc1F)[C@@H]1CCCN1C(=O)[C@@H]1CCCN1C(=O)c1cccc2ccccc12	nt	nt	-6	nt	nt	-1	nt	nt
O=C(NCC(F)(F)F)c1cc2c(c(-c3cccc(-c4ccccc4F)c3)n1)[C@@H](CCO)N(C(=O)CC1CC1)C2	nt	nt	-4	nt	nt	1	nt	nt
CCCCCCn1c(=O)[nH]c2nc3cc(N)ccc3nc2c1=O	-28	nt	nt	nt	69*	nt	93*	14
CCOC(=O)C1=CC[C@@H](c2cccc(C)c2)N(S(=O)(=O)c2ccc(C)cc2)[C@H]1C(=O)OCC	nt	-4	-2	-2	16*	-7	13	12
Cc1cccc(OCC(=O)NCC(=O)N/N=C/c2cc(Br)ccc2OCc2ccccc2)c1	1	2	0	10	32*	0	5	5
CC(=O)c1cccc(OCC(=O)N2CCN(c3ccc(C(F)(F)F)cn3)CC2)c1	-3	-19	0	-5	22*	7	19*	6
CC(=O)c1ccc(N2CCN(C(=S)Nc3ccccc3)CC2)cc1	2	-2	-1	-3	4	2	nt	nt
CCOC(=O)C1=C(c2ccccc2)N=c2sc(=Cc3cc(OC)c(OC)c(OC)c3)c(=O)n2C1c1cccs1 (stereo not given)	nt	nt	0	18	nt	2	nt	nt
O=C(N/N=C/c1ccc(Cl)cc1Cl)c1cccc(N2CCCC2=O)c1	-3	-8	1	-4	34*	1	15	19
O=C(Nc1cccc(-c2nnc(-c3ccco3)o2)c1)c1ccccc1	-2	nt	1	-2	-3	2	nt	nt
Brc1ccc2[nH]c3c(NCc4ccccn4)ncnc3c2c1	-5	nt	3	-2	64*	4	38*	22*
COc1ccc(NC(=O)COC(=O)c2ccc(S(=O)(=O)N3CCCCC3)cc2)c(OC)c1	nt	nt	-2	6	nt	3	nt	nt
CC1(S(=O)(=O)O)CC(=O)c2ccccc2C1=O (stereo not given)	0	-9	-3	2	43*	3	116*	29*
O=C1CCC(=O)c2ccc3c4c(ccc1c24)CC3	nt	1	1	-17	nt	-25	nt	nt
COC(=O)c1cc(NC(=O)CSc2nnc(CN3CCOCC3)n2C)ccc1Cl	-5	-24	0	2	21*	-2	12	17
CC1CCN(c2ccc3c(c2)S(=O)(=O)c2cccc(C(=O)NCc4cccc(F)c4)c2C3=O)CC1	nt	-13	-14	nt	24*	53	32*	23*
COCCN1CC(CNC(=O)c2cc(COc3ccc(C)c(C)c3)on2)CC1=O (stereo not given)	-2	-14	-2	-1	17*	3	7	11
S=C(NCc1ccco1)N1CCN(c2nc(-c3ccc(Cl)cc3)cs2)CC1	1	-14	10	8	22*	8	5	20
N#C/C(=C(/O)c1ccc([N+](=O)[O-])o1)c1nc2ccccc2[nH]1	-6	-51	-5	1	12	4	nt	nt
SMILES	TPT1 inh	IDE cell activ	HNF4A DNA FP	Rpn11 block	IDE inh	CSN inh	IDE inh confirm	HEK293 tox
CN1C(=O)CSc2ccc(NC(=O)NCCC3=CCCCC3)cc21	1	-14	1	-3	17*	1	10	19
CCC(=O)Nc1ccc(NC(=O)c2oc3ccccc3c2C)cc1	2	-5	2	-8	17*	-2	5	15
O=c1[nH][nH]c2c1[C@@H](c1ccc(F)cc1)O[C@H](CCOCc1ccccc1)C2	nt	nt	-3	nt	nt	0	nt	nt
Nc1[nH]c(C(=O)c2ccccc2)c(-c2ccc(Cl)cc2)c1C(=O)NCc1ccccc1	nt	nt	2	nt	nt	-4	nt	nt
CCCCn1c(NC(=S)Nc2ccccc2)nc2ccccc21	-1	-12	-6	15	31*	7	12	12
COc1ccccc1CNC(=O)c1ccc2nc(C)c(N(C)Cc3ccc(NC(C)=O)cc3)n2c1	nt	nt	6	2	nt	3	nt	nt
COC(=O)C[C@H]1CC[C@H](NS(=O)(=O)c2cn(C)cn2)[C@@H](CO)O1	nt	nt	10	nt	nt	1	nt	nt
Cc1c2cnn(CC(=O)NC3CCCC3)c(=O)c2c(C)n1Cc1ccccc1	-2	1	-2	-2	6	-5	nt	nt
O=C(Cc1cccnc1)N[C@@H]1CC[C@H](CCn2cc(Cc3ccccc3)nn2)O[C@@H]1CO	nt	nt	-2	nt	nt	0	nt	nt
C1CCN(CC2CCCCN2)CC1 (stereo not given)	nt	1	6	-8	nt	-5	nt	nt
O=C(Nc1ccc2c(c1)CCC2)C1CCN(c2c3c(nc4ncnn24)CCC3)CC1	1	-42	-1	-6	42*	-6	13	51*
COc1ccc(C=O)c(OCc2cn(CC(=O)c3ccc(O)cc3)nn2)c1	nt	6	2	0	nt	-1	nt	nt
Cc1ccccc1-n1c(SCc2csc(Nc3ccccc3)n2)nnc1-c1cccnc1	1	-13	4	4	21*	0	7	20
COc1ccc(S(=O)(=O)Nc2nc3ccccc3nc2Nc2ccc3c(c2)OCO3)cc1	2	nt	nt	nt	-8	nt	nt	nt
O=C(C(=O)N1CCC(Cc2ccccc2)CC1)c1ccccc1Br	nt	nt	-1	nt	nt	-4	nt	nt
COc1cccc(NC(=O)CCC(=O)Nc2cccc(OC)c2)c1	-4	-2	5	-6	4	0	nt	nt
O=[N+]([O-])c1ccc(/C=N/n2c(CO)nc3ccccc32)s1	-5	6	-9	-12	5	0	nt	nt

Screens: PubChem BioAssay, several laboratories
